# Reference: ChEMBL document CHEMBL4359830, “Discovery and structure-activity relationship of novel diphenylthiazole derivatives as BTK inhibitor with potent activity against B cell lymphoma cell lines” (Eur J Med Chem, 2019)
# Experiments:
# [1] = system: Ramos; assay: Antiproliferative activity against human Ramos cells at 40 uM measured after 72 hrs by CCK-8 assay relative to control; format: functional
# Outline: (§1)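 Ramos or Raji cells in RPMI-1640 with 10% FBS and 1% penicillin-streptomycin at 37 °C, 5% CO2. Seeded at 2000–3000 cells/well one day before compound addition. Exposure 72 h, then CCK-8 with absorbance at 450 nm. […] Single-point inhibition at 40 µM reported as mean ± standard deviation.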
# [2] = system: Ramos; assay: Antiproliferative activity against human Ramos cells measured after 72 hrs by CCK-8 assay; format: functional, cell-based; outline: as §1
# [3] = system: Raji; assay: Antiproliferative activity against human Raji cells at 40 uM measured after 72 hrs by CCK-8 assay relative to control; format: functional; outline: as §1
# [4] = system: Raji; assay: Antiproliferative activity against human Raji cells measured after 72 hrs by CCK-8 assay; format: functional, cell-based; outline: as §1
# [5] = system: Ramos; assay: Induction of apoptosis in human Ramos cells assessed as viable cells at 5 uM measured after 15 mins by Annexin-V-APC staining-based flow cytometric analysis (reference value: 96.5 %); format: functional
# [6] = system: Ramos; assay: Induction of apoptosis in human Ramos cells assessed as early apoptotic cells at 5 uM measured after 15 mins by Annexin-V-APC staining-based flow cytometric analysis (reference value: 0.14 %); format: functional
# [7] = system: Ramos; assay: Induction of apoptosis in human Ramos cells assessed as late apoptotic cells at 5 uM measured after 15 mins by Annexin-V-APC staining-based flow cytometric analysis (reference value: 1.85 %); format: functional
# [8] = system: Ramos; assay: Induction of apoptosis in human Ramos cells assessed as necrotic cells at 5 uM measured after 15 mins by Annexin-V-APC staining-based flow cytometric analysis (reference value: 1.50 %); format: functional
# [9] = system: Raji; assay: Induction of apoptosis in human Raji cells assessed as viable cells at 5 uM measured after 15 mins by Annexin-V-APC staining-based flow cytometric analysis (reference value: 97.5 %); format: functional
# [10] = system: Raji; assay: Induction of apoptosis in human Raji cells assessed as early apoptotic cells at 5 uM measured after 15 mins by Annexin-V-APC staining-based flow cytometric analysis (reference value: 0.021 %); format: functional
# [11] = system: Raji; assay: Induction of apoptosis in human Raji cells assessed as late apoptotic cells at 5 uM measured after 15 mins by Annexin-V-APC staining-based flow cytometric analysis (reference value: 0.57 %); format: functional
# [12] = system: Raji; assay: Induction of apoptosis in human Raji cells assessed as necrotic cells at 5 uM measured after 15 mins by Annexin-V-APC staining-based flow cytometric analysis (reference value: 1.87 %); format: functional
# [13] = system: Ramos; assay: Cell cycle arrest in human Ramos cells assessed as accumulation at G0/G1 phase at 1 uM measured after 48 hrs by propidium iodide/RNase staining based flow cytometric analysis (reference value: 37.66 %); format: functional
# [14] = system: Ramos; assay: Cell cycle arrest in human Ramos cells assessed as accumulation at S phase at 1 uM measured after 48 hrs by propidium iodide/RNase staining based flow cytometric analysis (reference value: 56.35 %); format: functional
# [15] = system: Ramos; assay: Cell cycle arrest in human Ramos cells assessed as accumulation at G2/M phase at 1 uM measured after 48 hrs by propidium iodide/RNase staining based flow cytometric analysis (reference value: 5.98 %); format: functional
# [16] = system: Raji; assay: Cell cycle arrest in human Raji cells assessed as accumulation at G0/G1 phase at 1 uM measured after 48 hrs by propidium iodide/RNase staining based flow cytometric analysis (reference value: 48.68 %); format: functional
# [17] = system: Raji; assay: Cell cycle arrest in human Raji cells assessed as accumulation at S phase at 1 uM measured after 48 hrs by propidium iodide/RNase staining based flow cytometric analysis (reference value: 33.18 %); format: functional
# [18] = system: Raji; assay: Cell cycle arrest in human Raji cells assessed as accumulation at G2/M phase at 1 uM measured after 48 hrs by propidium iodide/RNase staining based flow cytometric analysis (reference value: 18.14 %); format: functional
# [19] = system: Raji; assay: Potency index, ratio of ibrutinib IC50 to compound IC50 for antiproliferative activity against human Raji cells; format: functional
# [20] = biological target: Tyrosine-protein kinase BTK (Homo sapiens, UniProt Q06187); assay: Inhibition of human recombinant full length N-terminal His tagged BTK expressed in baculovirus infected Sf9 cells using poly (Glu,Tyr) 4:1 as substrate measured after 60 mins in presence of ATP by ADP-Glo kinase assay
# Tyrosine-protein kinase BTK, sequence (Q06187 whole entry): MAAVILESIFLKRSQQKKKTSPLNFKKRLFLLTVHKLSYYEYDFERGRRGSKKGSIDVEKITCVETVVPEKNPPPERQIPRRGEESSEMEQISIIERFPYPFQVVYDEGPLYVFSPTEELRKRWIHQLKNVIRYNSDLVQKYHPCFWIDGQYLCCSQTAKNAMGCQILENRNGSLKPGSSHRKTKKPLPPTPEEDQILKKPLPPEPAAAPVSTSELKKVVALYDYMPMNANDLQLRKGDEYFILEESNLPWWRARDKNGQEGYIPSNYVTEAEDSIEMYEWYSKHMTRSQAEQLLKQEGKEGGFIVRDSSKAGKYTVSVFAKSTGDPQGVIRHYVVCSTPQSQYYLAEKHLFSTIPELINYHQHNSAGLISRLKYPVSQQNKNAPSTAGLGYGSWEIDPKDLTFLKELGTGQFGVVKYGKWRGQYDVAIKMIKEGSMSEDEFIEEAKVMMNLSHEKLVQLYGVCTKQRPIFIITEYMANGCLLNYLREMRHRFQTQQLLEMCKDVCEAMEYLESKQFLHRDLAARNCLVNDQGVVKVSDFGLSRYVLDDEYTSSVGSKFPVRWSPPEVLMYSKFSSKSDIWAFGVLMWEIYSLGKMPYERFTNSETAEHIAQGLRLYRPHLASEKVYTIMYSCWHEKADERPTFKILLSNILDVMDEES
compound,measurement,setting,value
C=CC(=O)N1CCC[C@@H](n2nc(-c3ccc(Oc4ccccc4)cc3)c3c(N)ncnc32)C1 [IBRUTINIB],inhibition (INH),[1],81.2%
same,IC50,[2],14.7 µM
same,inhibition (INH),[3],76.23%
same,IC50,[4],16 µM
same,Activity,[5],89.1%
same,Activity,[6],0.13%
same,Activity,[7],5.88%
same,Activity,[8],4.92%
same,Activity,[9],94.8%
same,Activity,[10],0.01%
same,Activity,[11],1.14%
same,Activity,[12],4.01%
same,Activity,[13],68.45%
same,Activity,[14],28.73%
same,Activity,[15],2.81%
same,Activity,[16],70.42%
same,Activity,[17],14.66%
same,Activity,[18],14.92%
O=C(Nc1cccc(-c2nc(Nc3ccc(N4CCOCC4)cc3)c(C(=O)O)s2)c1)c1ccc(F)cc1,Ratio IC50,[19],13
same,IC50,[20],1.12 µM
same,inhibition at 40 µM,"[1]; Homo sapiens, Ramos, 72 h",90.5%
same,IC50,[2],3.51 µM
same,inhibition at 40 µM,"[3]; Homo sapiens, Raji, 72 h",96.4%
same,IC50,[4],1.2 µM
